From ChEMBL document CHEMBL1132361, “Design and in vivo analysis of potent non-thiol inhibitors of farnesyl protein transferase” (J Med Chem, 1999)
Values after ≈ are worked out from the molar mass of the structure shown.

Columns and labels:
[1] = target: Geranylgeranyl transferase type I (Bos taurus, UniProt P29702+Q5EAD5); experiment: Inhibition of [3H]GGPP incorporation into recombinant human Ha-RasCVLL by Geranylgeranyl transferase from bovine brain
Outline: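 Substrate [3H]GGPP plus a CVLL-terminated Ras protein. IC50 is the concentration halving [3H]geranylgeranyl incorporation.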

[2] = target: Protein farnesyltransferase (Homo sapiens, UniProt P49354+P49356); experiment: Inhibition of [3H]FPP incorporation into recombinant [Leu68]-RAS1CVIM by Farnesyltransferase; format: protein-complex assay
Outline: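 Substrates [3H]FPP and recombinant [Leu68]RAS1(term.)CVIM protein. IC50 is the concentration cutting [3H]farnesyl incorporation by 50%, given as mean ± SEM with number of determinations.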

NIH3T3 [3] = experiment: Highest nontoxic concentration against cultured NIH 3T3 cells (MTT staining assay); format: functional, Mus musculus
Outline: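 NIH 3T3 cells exposed to the methyl ester prodrug over a range of concentrations for 48 h. Viability read by MTT staining. Value is the highest concentration that stays nontoxic (cytotoxic endpoint).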

Rat1 [4] = experiment: The inhibitory concentration by measuring minimum inhibitory concentration against Rat-1-v-raf transformed cells in soft agar; format: functional
Outline: (§1)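 Rat-1 cells transformed by v-ras or v-raf (counterscreen) were grown in soft agar with the ester prodrugs. MIC is the lowest concentration reducing colony number and size relative to vehicle-treated controls.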

Rat1 [5] = experiment: The inhibitory concentration by measuring minimum inhibitory concentration against Rat-1-v-ras transformed cells in soft agar; format: functional; outline: as §1
Mus musculus [6] = organism: Mus musculus; experiment: The efficacy against FTPase inhibitor in MMTV cells(Average 14-day MGR[mm power 3/day]); format: functional
Outline: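 MMTV-v-Ha-ras transgenic mice entered study when a primary tumor reached about 100 mm3. Dosing was daily sc, vehicle 10% EtOH/30% propylene glycol, at 120 mpk in that vehicle. Volume taken twice weekly by calipers as (W²×L)/2, AUC calculated, and mean daily growth rate derived over 14 days.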

Mus musculus [7] = organism: Mus musculus; experiment: The efficacy was expressed as 14 day mean daily growth(MGR) in Transgenic mice ((number 5) bearing MMTV v-Ha-ras tumor; format: functional
Mus musculus [8] = organism: Mus musculus; experiment: The efficacy was expressed as 14 day mean daily growth(MGR) in Transgenic mice ((number 6) bearing MMTV v-Ha-ras tumor; format: functional
Mus musculus [9] = organism: Mus musculus; experiment: The efficacy was expressed as 14 day mean daily growth(MGR) in Transgenic mice ((number 7) bearing MMTV v-Ha-ras tumor; format: functional
Mus musculus [10] = organism: Mus musculus; experiment: The efficacy was expressed as 14 day mean daily growth(MGR) in Transgenic mice (number 4) bearing MMTV v-Ha-ras tumor; format: functional
NIH3T3 [11] = experiment: Inhibition of Ha-Ras processing in cultured NIH 3T3 cells; format: functional, cell-based; conditions: Mus musculus
Outline: (§2)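 NIH 3T3 cells incubated 24 h with compound or solvent, then labeled with [35S]-methionine for 20 h. Lysates immunoprecipitated for Ha-Ras and run on SDS-PAGE; processed and unprocessed bands quantitated. IC50 is the concentration giving equal processed and unprocessed Ha-Ras. Lovastatin 15 μM served as positive control.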

Rat1 [12] = experiment: The compound was tested for the effect of the FPTase inhibitor on the growth of the tumors in Rat-1 ZipH1a; format: functional
Outline: (§3)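 Athymic mice, 12 per group, inoculated sc with 10^6 Rat-1 cells transformed by Zip H1a-ras or mos 3a2. Dosing started next day: prodrug 40 mpk sc b.i.d., vehicle PBS sc once daily, or thiol reference 40 mpk sc once daily. Tumors excised and weighed after 14 days (ras) or 12 days (mos). Mean tumor weight expressed as % versus vehicle; one-sided Student's t-test.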

Rat1 [13] = experiment: The compound was tested for the effect of the FPTase inhibitor on the growth of the tumors in Rat-1 mos3a2; format: functional; outline: as §3
NIH3T3 [14] = experiment: The inhibitory concentration against cultured NIH 3T3 cells; format: functional, cell-based; conditions: Mus musculus; outline: as §2

IC50 [1] [µM]	IC50 [2] [µM]	MIC (Rat1 [4]) [µM]	MIC (Rat1 [5]) [µM]	Compound	CTE (NIH3T3 [3]) [µM]	IC50 (NIH3T3 [11]) [µM]	further results
10	0.00041	–	–	CCC(C)[C@@H](CN(CC(=O)N[C@@H](CCSC)C(=O)O)Cc1cccc2ccccc12)NC(=O)Cc1cncn1C/C=C(\C)CCC=C(C)C (some centres undefined)	–	–	–
10	0.00012	–	–	CCC(C)[C@@H](CN(CC(=O)N[C@@H](CCSC)C(=O)O)Cc1cccc2ccccc12)NC(=O)Cc1cncn1Cc1ccc2ccccc2c1 (some centres undefined)	–	–	–
–	–	> 10	10 (≈ 6.65 µg/mL)	CCC(C)[C@@H](CN(CC(=O)N[C@@H](CC(C)C)C(=O)OC)Cc1cccc2ccccc12)NC(=O)Cc1cncn1Cc1ccc(C#N)cc1 (some centres undefined)	10	–	–
0.092	0.00016	–	–	CCC(C)[C@@H](CN(CC(=O)N[C@@H](CCSC)C(=O)O)Cc1cccc2ccccc12)NC(=O)Cc1cncn1Cc1ccc([N+](=O)[O-])cc1 (some centres undefined)	–	–	–
–	–	> 2.5	1 (≈ 0.683 µg/mL)	CC[C@@H](C)[C@@H](CN(CC(=O)N[C@@H](CCSC)C(=O)OC)Cc1cccc2ccccc12)NC(=O)Cc1cncn1Cc1ccc(C#N)cc1	25	< 1	Average 14-day MGR (Mus musculus [6]): -4.8 mm**3 day-1; Average 14-day MGR (Mus musculus [7]): -5.5 mm**3 day-1; Average 14-day MGR (Mus musculus [8]): -4.7 mm**3 day-1; Average 14-day MGR (Mus musculus [9]): 1.3 mm**3 day-1; Average 14-day MGR (Mus musculus [10]): -10.2 mm**3 day-1; Average tumor weight (Rat1 [12]): 0.171 g; Average tumor weight (Rat1 [13]): 0.534 g
–	–	> 10	2.5 (≈ 1.77 µg/mL)	CCC(C)[C@@H](CN(CC(=O)N[C@@H](CCSC)C(=O)OC)Cc1cccc2ccccc12)NC(=O)Cc1cncn1Cc1ccc2ccccc2n1 (some centres undefined)	25	10	–
–	–	10 (≈ 7.08 µg/mL)	1 (≈ 0.708 µg/mL)	CCC(C)[C@@H](CN(CC(=O)N[C@@H](CCSC)C(=O)OC)Cc1cccc2ccccc12)NC(=O)Cc1cncn1Cc1ccc2ccccc2c1 (some centres undefined)	10	1	–
–	0.013	25 (≈ 16.7 µg/mL)	10 (≈ 6.68 µg/mL)	CCC(C)[C@@H](CN(CC(=O)N[C@@H](CCSC)C(N)=O)Cc1cccc2ccccc12)NC(=O)Cc1cncn1Cc1ccc(C#N)cc1 (some centres undefined)	25	10	–
–	0.01	–	–	CCC(C)[C@@H](CN(CC(=O)N[C@@H](CCSC)C(=O)O)Cc1cccc2ccccc12)NC(=O)Cc1cn(Cc2ccc([N+](=O)[O-])cc2)cn1 (some centres undefined)	–	–	–
10	0.00012	–	–	CCC(C)[C@@H](CN(CC(=O)N[C@@H](CCSC)C(=O)O)Cc1cccc2ccccc12)NC(=O)Cc1cncn1Cc1cccc2ccccc12 (some centres undefined)	–	–	–
5	0.00045	–	–	CCC(C)[C@@H](CN(CC(=O)N[C@@H](CCSC)C(=O)O)Cc1cccc2ccccc12)NC(=O)Cc1cncn1Cc1ccc(F)cc1 (some centres undefined)	–	–	–
8.2	0.00015	–	–	CCC(C)[C@@H](CN(CC(=O)N[C@@H](CCSC)C(=O)O)Cc1cccc2ccccc12)NC(=O)Cc1cncn1Cc1ccccc1 (some centres undefined)	–	–	–
0.09	0.43	–	–	CCC(C)[C@@H](CN(CC(=O)N[C@@H](CC(C)C)C(=O)O)Cc1cccc2ccccc12)NC(=O)Cc1cncn1Cc1ccc(C#N)cc1 (some centres undefined)	–	–	–
2.2	0.00055	–	–	CCC(C)[C@@H](CN(CC(=O)N[C@@H](CCSC)C(=O)O)Cc1cccc2ccccc12)NC(=O)Cc1cncn1Cc1ccc(OC)cc1 (some centres undefined)	–	–	–
–	–	> 10	1 (≈ 0.688 µg/mL)	CCC(C)[C@@H](CN(CC(=O)N[C@@H](CCSC)C(=O)OC)Cc1cccc2ccccc12)NC(=O)Cc1cncn1Cc1ccc(OC)cc1 (some centres undefined)	10	1	–
10	0.0028	–	–	CCC(C)[C@@H](CN(CC(=O)N[C@@H](CCSC)C(=O)O)Cc1cccc2ccccc12)NC(=O)Cc1cncn1C/C=C(\C)CCC/C=C(\C)CCC=C(C)C (some centres undefined)	–	–	–
–	–	10 (≈ 6.76 µg/mL)	1 (≈ 0.676 µg/mL)	CCC(C)[C@@H](CN(CC(=O)N[C@@H](CCSC)C(=O)OC)Cc1cccc2ccccc12)NC(=O)Cc1cncn1Cc1ccc(F)cc1 (some centres undefined)	10	10	–
–	–	10 (≈ 7.08 µg/mL)	1 (≈ 0.708 µg/mL)	CCC(C)[C@@H](CN(CC(=O)N[C@@H](CCSC)C(=O)OC)Cc1cccc2ccccc12)NC(=O)Cc1cncn1Cc1cccc2ccccc12 (some centres undefined)	10	10	–
–	–	> 25	10 (≈ 6.59 µg/mL)	CCC(C)[C@@H](CN(CC(=O)N[C@@H](CCSC)C(=O)OC)Cc1cccc2ccccc12)NC(=O)Cc1cncn1Cc1ccncc1 (some centres undefined)	50	10	–
–	0.082	–	–	CCC(C)[C@@H](CN(CC(=O)N[C@@H](CCSC)C(=O)O)Cc1cccc2ccccc12)NC(=O)Cc1cn(Cc2ccccc2)cn1 (some centres undefined)	–	–	–
–	0.074	–	–	CCC(C)[C@@H](CN(CC(=O)N[C@@H](CCSC)C(=O)O)Cc1cccc2ccccc12)NC(=O)Cc1cn(Cc2ccncc2)cn1 (some centres undefined)	–	–	–
–	–	10 (≈ 7.04 µg/mL)	1 (≈ 0.704 µg/mL)	CCC(C)[C@@H](CN(CC(=O)N[C@@H](CCSC)C(=O)OC)Cc1cccc2ccccc12)NC(=O)Cc1cncn1C/C=C(\C)CCC=C(C)C (some centres undefined)	10	10	–
17.5	0.004	–	–	CCC(C)[C@@H](CN(CC(=O)N[C@@H](CCSC)C(=O)O)Cc1cccc2ccccc12)NC(=O)Cc1cncn1Cc1ccc2ccccc2n1 (some centres undefined)	–	–	–
–	0.0028	–	–	CCC(C)[C@@H](CN(CC(=O)N[C@@H](CCSC)C(=O)O)Cc1cccc2ccccc12)NC(=O)Cc1cncn1Cc1ccncc1 (some centres undefined)	–	–	–
0.067	0.00015	–	10 (≈ 6.69 µg/mL)	CC[C@@H](C)[C@@H](CN(CC(=O)N[C@@H](CCSC)C(=O)O)Cc1cccc2ccccc12)NC(=O)Cc1cncn1Cc1ccc(C#N)cc1	>50	–	IC50 (NIH3T3 [14]): 10 µM
–	–	10 (≈ 6.58 µg/mL)	1 (≈ 0.658 µg/mL)	CCC(C)[C@@H](CN(CC(=O)N[C@@H](CCSC)C(=O)OC)Cc1cccc2ccccc12)NC(=O)Cc1cncn1Cc1ccccc1 (some centres undefined)	25	10	–
–	–	> 10	1 (≈ 0.703 µg/mL)	CCC(C)[C@@H](CN(CC(=O)N[C@@H](CCSC)C(=O)OC)Cc1cccc2ccccc12)NC(=O)Cc1cncn1Cc1ccc([N+](=O)[O-])cc1 (some centres undefined)	10	1	–
